Experiments:
[1] = target: Metabotropic glutamate receptor 2 (Homo sapiens) (UniProt Q14416); experiment: Inhibition of c-AMP by human Metabotropic glutamate receptor 2 (mGluR2) expressed in non-neuronal cells; type: cell-based
How it was run: (§1)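 Clonal nonneuronal cell lines expressing each mGlu subtype, washed in PBS with 3 mM glucose and 500 μM IBMX, preincubated 30 min at 37 °C. Compound added with forskolin (15 μM final), 20 min at 37 °C. Stopped with 6 mM EDTA and boiling. cAMP measured by [3H]cAMP SPA, with protein per well by Bradford assay. Read-out: EC50 for inhibition of forskolin-stimulated cAMP.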

[2] = target: Metabotropic glutamate receptor 5 (Homo sapiens) (UniProt P41594); experiment: Phosphoinositide hydrolysis by Metabotropic glutamate receptor 5 (mGluR5) expressed in non neuronal cells; type: cell-based
How it was run: (§2)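 Transfected nonneuronal cells seeded at 2.5 × 10^5 per well in glutamine-free medium for 24 h, then labeled with [3H]myo-inositol (4 µCi/mL) for 20 h. Washed in buffer with 10 mM HEPES, inositol and LiCl. Compound added and incubated 60 min at 37 °C. [3H]inositol monophosphate separated by anion exchange and counted by scintillation. Read-out: EC50 for PI hydrolysis.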

[3] = target: Metabotropic glutamate receptor 3 (Homo sapiens) (UniProt Q14832); experiment: (§3) Inhibition of c-AMP by human Metabotropic glutamate receptor 3 (mGluR3) expressed in non-neuronal cells; type: cell-based; how it was run: as §1
[4] = target: Metabotropic glutamate receptor 5 (Homo sapiens) (UniProt P41594); experiment: Phosphoinositide hydrolysis by human Metabotropic glutamate receptor 5 (mGluR5) expressed in non neuronal cells; type: cell-based; how it was run: as §2
[5] = target: Metabotropic glutamate receptor 6 (Homo sapiens) (UniProt O15303); experiment: (§4) Inhibition of c-AMP by human Metabotropic glutamate receptor 6 (mGluR6) expressed in non-neuronal cells; type: cell-based; how it was run: as §1
[6] = target: Metabotropic glutamate receptor 4 (Homo sapiens) (UniProt Q14833); experiment: (§5) Inhibition of c-AMP by human Metabotropic glutamate receptor 4 (mGluR4) expressed in non-neuronal cells; type: cell-based; how it was run: as §1
[7] = target: Metabotropic glutamate receptor 7 (Homo sapiens) (UniProt Q14831); experiment: (§6) Inhibition of c-AMP by human Metabotropic glutamate receptor 7 (mGluR7) expressed in non-neuronal cells; type: cell-based; how it was run: as §1
[8] = target: Metabotropic glutamate receptor 8 (Homo sapiens) (UniProt O00222); experiment: Inhibition of c-AMP by human Metabotropic glutamate receptor 8 (mGluR8) expressed in non-neuronal cells; type: cell-based; how it was run: as §1
[9] = target: Metabotropic glutamate receptor 4 (Homo sapiens) (UniProt Q14833); experiment: as §5; type: cell-based; remark: listed apart in the source
How it was run: (§7)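 Clonal nonneuronal cell lines transfected with each mGlu receptor. Cells washed in Dulbecco's PBS with 3 mM glucose and 500 μM IBMX, preincubated 30 min at 37 °C, then washed. Compound added with forskolin (15 μM final) and incubated 20 min at 37 °C. Stopped with 6 mM EDTA plus boiling, cAMP measured by [3H]cAMP SPA and normalised to Bradford protein. EC50 for inhibition of forskolin-stimulated cAMP.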

[10] = target: Metabotropic glutamate receptor 7 (Homo sapiens) (UniProt Q14831); experiment: as §6; type: cell-based; how it was run: as §7; remark: listed apart in the source
[11] = target: Metabotropic glutamate receptor 6 (Homo sapiens) (UniProt O15303); experiment: as §4; type: cell-based; how it was run: as §7; remark: listed apart in the source
[12] = target: Metabotropic glutamate receptor 3 (Homo sapiens) (UniProt Q14832); experiment: as §3; type: cell-based; how it was run: as §7; remark: listed apart in the source
[13] = target: Metabotropic glutamate receptor 7 (Rattus norvegicus) (UniProt P35400); experiment: Inhibition of c-AMP by rat Metabotropic glutamate receptor 7 mGluR7) expressed in non-neuronal cells
Rattus norvegicus = experiment: Mean effective dose that significantly blocked fear-potentiated startle(oral administration); conditions: read-out: MED

Sequence of Metabotropic glutamate receptor 5 (Homo sapiens) (P41594 21-1212 limits assumed): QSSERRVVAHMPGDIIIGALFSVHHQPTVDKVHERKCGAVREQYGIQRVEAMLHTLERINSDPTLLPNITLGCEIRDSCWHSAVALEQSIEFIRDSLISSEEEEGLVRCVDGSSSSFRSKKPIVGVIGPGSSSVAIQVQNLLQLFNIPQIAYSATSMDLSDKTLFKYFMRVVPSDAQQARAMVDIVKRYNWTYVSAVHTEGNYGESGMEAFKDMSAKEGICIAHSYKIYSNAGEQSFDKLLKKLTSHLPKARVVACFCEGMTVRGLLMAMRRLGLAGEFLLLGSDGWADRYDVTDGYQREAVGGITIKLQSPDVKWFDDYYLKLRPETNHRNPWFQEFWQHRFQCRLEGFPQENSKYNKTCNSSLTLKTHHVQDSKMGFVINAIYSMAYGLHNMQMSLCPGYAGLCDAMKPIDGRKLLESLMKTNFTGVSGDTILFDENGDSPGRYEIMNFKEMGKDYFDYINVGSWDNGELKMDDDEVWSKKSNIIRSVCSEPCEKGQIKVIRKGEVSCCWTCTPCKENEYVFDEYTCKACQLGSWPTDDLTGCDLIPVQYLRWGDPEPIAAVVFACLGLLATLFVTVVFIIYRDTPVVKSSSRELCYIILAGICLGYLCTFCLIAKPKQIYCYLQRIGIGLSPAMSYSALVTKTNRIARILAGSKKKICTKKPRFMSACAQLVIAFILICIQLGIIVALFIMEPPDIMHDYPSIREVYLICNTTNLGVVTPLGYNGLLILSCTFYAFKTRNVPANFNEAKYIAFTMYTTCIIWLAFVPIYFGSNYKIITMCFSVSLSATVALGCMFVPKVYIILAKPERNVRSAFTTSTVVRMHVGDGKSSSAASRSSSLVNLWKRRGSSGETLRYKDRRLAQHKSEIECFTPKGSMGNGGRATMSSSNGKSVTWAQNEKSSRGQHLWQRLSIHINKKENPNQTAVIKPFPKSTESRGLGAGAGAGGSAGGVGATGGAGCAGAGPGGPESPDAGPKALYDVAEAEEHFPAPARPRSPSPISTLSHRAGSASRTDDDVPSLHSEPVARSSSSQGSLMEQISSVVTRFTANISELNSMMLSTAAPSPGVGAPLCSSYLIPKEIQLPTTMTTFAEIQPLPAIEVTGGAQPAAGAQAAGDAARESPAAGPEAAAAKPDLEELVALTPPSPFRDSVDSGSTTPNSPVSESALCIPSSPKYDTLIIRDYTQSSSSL
Sequence of Metabotropic glutamate receptor 4 (Homo sapiens) (Q14833 whole entry): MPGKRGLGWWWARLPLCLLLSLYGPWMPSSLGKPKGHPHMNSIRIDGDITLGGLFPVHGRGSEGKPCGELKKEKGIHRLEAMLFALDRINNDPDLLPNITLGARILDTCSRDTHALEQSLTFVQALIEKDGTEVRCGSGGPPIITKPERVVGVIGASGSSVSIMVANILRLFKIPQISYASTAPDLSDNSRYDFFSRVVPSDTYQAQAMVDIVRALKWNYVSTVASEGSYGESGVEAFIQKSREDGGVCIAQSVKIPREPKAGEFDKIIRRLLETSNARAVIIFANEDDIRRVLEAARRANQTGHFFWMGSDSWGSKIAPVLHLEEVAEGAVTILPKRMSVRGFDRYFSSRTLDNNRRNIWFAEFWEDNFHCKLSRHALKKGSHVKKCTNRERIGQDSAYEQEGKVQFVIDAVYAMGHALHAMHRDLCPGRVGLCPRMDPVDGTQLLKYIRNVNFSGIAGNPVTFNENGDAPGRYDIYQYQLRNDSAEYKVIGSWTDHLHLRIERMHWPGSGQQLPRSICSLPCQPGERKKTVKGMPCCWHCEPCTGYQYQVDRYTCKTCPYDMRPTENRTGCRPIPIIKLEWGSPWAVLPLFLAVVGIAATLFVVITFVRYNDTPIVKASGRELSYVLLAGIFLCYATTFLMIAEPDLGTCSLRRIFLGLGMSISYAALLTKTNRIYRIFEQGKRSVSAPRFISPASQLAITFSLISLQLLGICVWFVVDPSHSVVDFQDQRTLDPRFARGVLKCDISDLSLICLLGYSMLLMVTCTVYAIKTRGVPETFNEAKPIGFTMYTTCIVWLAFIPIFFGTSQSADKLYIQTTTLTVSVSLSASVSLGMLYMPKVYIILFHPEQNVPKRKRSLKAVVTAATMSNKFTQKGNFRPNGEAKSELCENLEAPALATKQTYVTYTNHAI
Sequence of Metabotropic glutamate receptor 7 (Homo sapiens) (Q14831 whole entry): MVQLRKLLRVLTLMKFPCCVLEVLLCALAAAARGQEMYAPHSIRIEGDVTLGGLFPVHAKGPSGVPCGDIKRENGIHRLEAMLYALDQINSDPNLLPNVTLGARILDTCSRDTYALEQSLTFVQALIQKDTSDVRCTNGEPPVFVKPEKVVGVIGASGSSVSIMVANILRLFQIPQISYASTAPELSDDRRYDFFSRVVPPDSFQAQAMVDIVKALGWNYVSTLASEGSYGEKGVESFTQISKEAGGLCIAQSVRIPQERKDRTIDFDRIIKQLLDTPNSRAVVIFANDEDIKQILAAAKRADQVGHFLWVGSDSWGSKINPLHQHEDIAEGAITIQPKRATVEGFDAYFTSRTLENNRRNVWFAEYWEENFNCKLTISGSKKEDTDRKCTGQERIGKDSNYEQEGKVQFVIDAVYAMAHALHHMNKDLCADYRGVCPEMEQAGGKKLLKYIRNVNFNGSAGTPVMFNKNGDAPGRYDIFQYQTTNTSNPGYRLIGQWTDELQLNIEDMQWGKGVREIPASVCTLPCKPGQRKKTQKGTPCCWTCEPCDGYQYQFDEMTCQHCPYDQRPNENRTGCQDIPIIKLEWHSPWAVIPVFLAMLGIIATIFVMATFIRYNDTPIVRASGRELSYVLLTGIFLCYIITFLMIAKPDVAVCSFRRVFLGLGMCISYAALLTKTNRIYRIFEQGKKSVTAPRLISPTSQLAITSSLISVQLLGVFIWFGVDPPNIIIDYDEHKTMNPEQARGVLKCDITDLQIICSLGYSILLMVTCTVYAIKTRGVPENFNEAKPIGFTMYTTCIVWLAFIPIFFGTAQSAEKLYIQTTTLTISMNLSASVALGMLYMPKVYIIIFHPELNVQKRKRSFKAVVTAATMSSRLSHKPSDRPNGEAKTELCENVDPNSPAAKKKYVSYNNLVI
Sequence of Metabotropic glutamate receptor 2 (Homo sapiens) (Q14416 19-872 limits assumed): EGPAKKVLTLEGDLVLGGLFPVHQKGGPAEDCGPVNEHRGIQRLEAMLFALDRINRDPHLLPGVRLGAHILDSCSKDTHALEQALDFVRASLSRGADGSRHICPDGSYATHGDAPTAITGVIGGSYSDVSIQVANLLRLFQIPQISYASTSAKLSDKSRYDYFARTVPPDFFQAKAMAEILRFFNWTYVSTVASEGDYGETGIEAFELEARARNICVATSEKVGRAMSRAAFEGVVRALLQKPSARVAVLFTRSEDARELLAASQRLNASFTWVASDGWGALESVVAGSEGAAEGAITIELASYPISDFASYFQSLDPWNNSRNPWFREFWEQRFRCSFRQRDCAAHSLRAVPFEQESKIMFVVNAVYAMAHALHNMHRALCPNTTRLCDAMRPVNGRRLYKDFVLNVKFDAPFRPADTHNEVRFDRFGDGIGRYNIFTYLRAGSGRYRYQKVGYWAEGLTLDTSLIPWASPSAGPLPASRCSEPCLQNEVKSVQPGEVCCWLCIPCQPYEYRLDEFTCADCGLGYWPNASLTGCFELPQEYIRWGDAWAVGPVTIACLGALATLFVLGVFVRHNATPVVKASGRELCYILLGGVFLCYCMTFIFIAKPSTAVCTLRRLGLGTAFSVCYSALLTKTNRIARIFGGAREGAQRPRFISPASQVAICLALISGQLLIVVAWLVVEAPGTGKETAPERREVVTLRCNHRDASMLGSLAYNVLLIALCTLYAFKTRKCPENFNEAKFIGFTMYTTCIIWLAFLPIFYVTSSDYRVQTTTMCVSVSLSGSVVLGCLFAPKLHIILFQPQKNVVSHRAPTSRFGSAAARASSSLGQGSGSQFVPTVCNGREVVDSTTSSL
Sequence of Metabotropic glutamate receptor 8 (Homo sapiens) (O00222 whole entry): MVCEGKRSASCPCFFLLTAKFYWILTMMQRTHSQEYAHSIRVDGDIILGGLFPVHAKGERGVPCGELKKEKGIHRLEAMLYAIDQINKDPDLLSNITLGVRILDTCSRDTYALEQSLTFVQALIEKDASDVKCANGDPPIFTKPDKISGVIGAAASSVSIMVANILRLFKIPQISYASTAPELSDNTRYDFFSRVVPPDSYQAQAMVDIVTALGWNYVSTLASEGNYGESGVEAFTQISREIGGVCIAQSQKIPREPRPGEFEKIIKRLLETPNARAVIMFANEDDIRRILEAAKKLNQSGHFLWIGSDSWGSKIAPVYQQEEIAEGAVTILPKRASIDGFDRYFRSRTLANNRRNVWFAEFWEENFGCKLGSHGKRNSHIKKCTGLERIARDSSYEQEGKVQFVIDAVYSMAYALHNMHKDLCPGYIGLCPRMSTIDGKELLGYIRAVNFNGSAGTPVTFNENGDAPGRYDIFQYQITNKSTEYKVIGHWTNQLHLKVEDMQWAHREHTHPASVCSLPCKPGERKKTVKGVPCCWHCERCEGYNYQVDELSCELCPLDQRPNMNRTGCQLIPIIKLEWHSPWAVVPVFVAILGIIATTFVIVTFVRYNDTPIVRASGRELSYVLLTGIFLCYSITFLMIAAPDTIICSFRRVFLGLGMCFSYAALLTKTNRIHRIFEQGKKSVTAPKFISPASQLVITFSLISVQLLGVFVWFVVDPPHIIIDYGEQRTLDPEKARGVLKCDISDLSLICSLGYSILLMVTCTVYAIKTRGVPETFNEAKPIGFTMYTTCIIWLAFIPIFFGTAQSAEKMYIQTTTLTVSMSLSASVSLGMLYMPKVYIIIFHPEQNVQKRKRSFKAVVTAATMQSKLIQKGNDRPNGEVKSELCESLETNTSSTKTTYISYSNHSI
Sequence of Metabotropic glutamate receptor 7 (Rattus norvegicus) (P35400 whole entry, looked up): as the sequence (Q14831 whole entry) above, with R5G, A27V, N454H, S488T, A520S, D578N counted along it

## COC[C@H]1[C@H](C(=O)O)[C@H]1[C@H](N)C(=O)O
[1]
  Activity: 100 nM
[2]
  Activity: > 100 µM

## N[C@@]1(C(=O)O)CC[C@@H]2[C@H]1[C@@]2(F)C(=O)O
[3]
  Activity: 89 nM
[1]
  Activity: 16.6 nM
[4]
  Activity: > 100 µM
[5]
  Activity: > 100 nM
[6]
  Activity: > 100 µM
[7]
  Activity: > 100 µM

## C[C@@H]1[C@H](C(=O)O)[C@H]1[C@H](N)C(=O)O
[3]
  Activity: 2000 nM
[1]
  Activity: 188 nM
[4]
  Activity: > 100 µM
[8]
  Activity: 2.8 µM

## N[C@@]1(C(=O)O)CO[C@H]2[C@H](C(=O)O)[C@H]21
[3]
  Activity: 5 nM
[1]
  Activity: 3 nM
[4]
  Activity: > 100 µM
[5]
  Activity: 400 nM
[6]
  Activity: 21 µM
[7]
  Activity: > 100 µM
[8]
  Activity: 2 µM

## N[C@@]1(C(=O)O)CC(=O)[C@@H]2[C@H]1[C@@]2(F)C(=O)O
[4]
  Activity: > 100 µM
[9]
  Activity: > 100 µM
[10]
  Activity: > 100 µM
[11]
  Activity: > 100 nM
[12]
  Activity: 2.7 nM

## COC[C@@H]1[C@H](C(=O)O)[C@H]1[C@H](N)C(=O)O
[1]
  Activity: 300 nM
[4]
  Activity: > 100 µM

## N[C@@]1(C(=O)O)CC[C@@H](C(=O)O)C1
[3]
  Activity: 860000 nM
[1]
  Activity: 12000 nM
[4]
  Activity: 15 µM
[5]
  Activity: 18000 nM
[6]
  Activity: 90 µM
[7]
  Activity: 1000 µM
[8]
  Activity: 45 µM

## N[C@@H](CCC(=O)O)C(=O)O
[3]
  Activity: 9000 nM
[4]
  Activity: 4 µM
[5]
  Activity: 20000 nM
[6]
  Activity: 12 µM
[7]
  Activity: 5400 µM

## N[C@H](C(=O)O)[C@H]1C[C@@H]1C(=O)O
[3]
  Activity: 600 nM
[1]
  Activity: 300 nM
[4]
  Activity: 17 µM
[5]
  Activity: 600 nM
[7]
  Activity: 47 µM
[8]
  Activity: 0.4 µM

## N[C@]1(C(=O)O)[C@H]2[C@@H](C[C@@H]1F)[C@@H]2C(=O)O
[4]
  Activity: > 100 µM
[9]
  Activity: > 100 µM
[10]
  Activity: > 100 µM
[11]
  Activity: > 100 nM
[12]
  Activity: 45.4 nM
[8]
  Activity: > 100 µM

## N[C@H](C(=O)O)C1[C@@H](C(=O)O)[C@@H]1C(=O)O (stereo not given in full)
[3]
  Activity: 200 nM
[1]
  Activity: 300 nM
[4]
  Activity: 389 µM
[5]
  Activity: 40000 nM
[13]
  Activity: 40 µM
[6]
  Activity: 23 µM
[8]
  Activity: 32 µM

## N[C@@]1(C(=O)O)CS[C@H]2[C@H](C(=O)O)[C@H]21
[3]
  Activity: 8 nM
[1]
  Activity: 4 nM
[4]
  Activity: > 100 µM
[5]
  Activity: 2000 nM
[6]
  Activity: > 100 µM
[7]
  Activity: > 100 µM
[8]
  Activity: 7 µM

## N[C@@]1(C(=O)O)CC[C@H]2[C@H](C(=O)O)[C@H]21 [EGLUMETAD]
[3]
  Activity: 21 nM
[1]
  Activity: 7.9 nM
[4]
  Activity: > 100 µM
[5]
  Activity: 3000 nM
[6]
  Activity: > 100 µM
[7]
  Activity: > 100 µM
Rattus norvegicus
  minimal effective dose: 3 mg/kg
[8]
  Activity: 11.5 µM

## C[C@H]1[C@H](C(=O)O)[C@H]1[C@H](N)C(=O)O
[3]
  Activity: 38 nM
[1]
  Activity: 8 nM
[4]
  Activity: > 100 µM
[5]
  Activity: 1200 nM
[6]
  Activity: > 100 µM
[7]
  Activity: > 100 µM
Rattus norvegicus
  minimal effective dose: 0.0003 mg/kg
[8]
  Activity: 1.32 µM

— ChEMBL document CHEMBL1135971, “(2S,1'S,2'S,3'R)-2-(2'-carboxy-3'-methylcyclopropyl) glycine is a potent and selective metabotropic group 2 receptor agonist with anxiolytic properties” (2002)
